Screening results from PubChem.
GRK2 aptamer HTS = inhibitors of human GRK2 displacing RNA aptamer; P25098; bead flow cytometry, FAM-aptamer displacement from GRK2; inhibition of aptamer binding, % at 10 µM; 330,000 tested, 0.59% active; AID 488847;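 active means inhibition of aptamer binding above 40%, roughly 3 SD of noise, on plates passing a quality check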;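 further: median bead fluorescence of bound FAM aptamer so fluorescent compounds give negative values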
EBV gp42 block = EBV gp42 inhibition; 220,000 tested, 0.42% active; AID 1085; Q1HVG2; inhibition, % (tested at 21.74 µM); Fluorescence polarization binding assay, mP read-out; in the data active means inhibition above about 50%
C-LANA FP = KSHV C-LANA DNA binding inhibition; AID 504423; inhibition, % at 9 µM; MBP-C-LANA/FAM-LBS DNA binding, fluorescence polarization; 340,000 tested, 0.078% active;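 active means highest replicate inhibition at or above 60% at 9 µM, even if other replicates fall short; inactive means all replicates below 60% inhibition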;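 further: 0% = neutral control wells and 100% = 4 µM acridine orange control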
Keap1 Nrf2 FP = Keap1-Nrf2 (human) interaction inhibition; inhibition, % at 9.4 µM; 340,000 tested, 0.15% active; AID 504523; Keap1 Kelch-Nrf2 peptide fluorescence polarization, 1536-well; in the data active means inhibition above about 12%;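 further: human Keap1 Kelch domain with fluorescein labeled Nrf2 9mer peptide probe; 0% = neutral control wells and 100% = peptide positive control; higher means more block of Keap1 binding to Nrf2 peptide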
T cell HTS = modulates CD8 T cell binding to vesicles; 2C CD8+ T cell-vesicle binding, flow cytometry; stronger effect = lower value; response (vesicle binding), % at 7 µM; 330,000 tested, 0.068% active;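 active means response, share of CD8 T cells binding vesicles, and their 90th percentile fluorescence all below set limits, cut at about 80% in these data, passing the limit was not always enough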;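 further: values below 100% mean blocked vesicle binding to the CD8+ T cells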
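material = purified 2C TCR transgenic mouse naive CD8+ T cells | controls = Unloaded micro-vesicles (low), QL9 vesicles with 0.7% DMSO (high) | detection = cytometric PE anti-B7-1 and Alexa647 anti-CD8 signals after 1% paraformaldehyde fixation | incubation = binding step 1.5 h, 37 °C, antibody labelling 20 min, ice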
MEX-5 binding = C. elegans MEX-5 TCR-2 RNA binding activity. 300,000 tested, 0.38% active. AID 1832. activity score (negative = inhibition of binding), % at 10 µM. Q9XUB2. MEX-5/FITC-TCR2 RNA binding, fluorescence polarization; stronger effect = lower value;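 active means inhibition past about -25% in most replicates, and total fluorescence under double the plate's negative control median, limit read from the data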;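 further: 0% = DMSO and -100% = 5 µM competing unlabeled TCR2 RNA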
Target sequence (Q9XUB2 whole entry, looked up): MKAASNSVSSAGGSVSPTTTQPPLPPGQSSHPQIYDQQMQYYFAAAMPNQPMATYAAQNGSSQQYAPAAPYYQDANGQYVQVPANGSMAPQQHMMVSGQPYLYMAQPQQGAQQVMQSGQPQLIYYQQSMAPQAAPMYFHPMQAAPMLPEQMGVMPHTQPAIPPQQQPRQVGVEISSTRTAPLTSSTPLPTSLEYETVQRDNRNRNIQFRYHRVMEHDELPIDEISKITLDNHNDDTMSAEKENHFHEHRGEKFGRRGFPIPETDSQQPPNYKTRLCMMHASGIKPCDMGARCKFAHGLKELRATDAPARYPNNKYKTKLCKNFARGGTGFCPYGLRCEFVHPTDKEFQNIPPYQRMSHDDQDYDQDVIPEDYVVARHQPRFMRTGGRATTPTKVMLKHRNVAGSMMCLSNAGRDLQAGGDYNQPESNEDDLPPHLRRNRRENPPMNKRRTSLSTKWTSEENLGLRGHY
An asterisk follows results filed as active. In the library only some 1.3% were active in any assay of this set; here they are far more common.

`COC(=O)c1cc(-c2ccccc2)c2c(=O)n(C)c(=O)n(C)c2n1` gave EBV gp42 block -6.
`CCOc1ccc(N=C2NC(=O)S/C2=C\c2ccc(N(C)C)cc2)cc1` gave GRK2 aptamer HTS 0, EBV gp42 block 54*, C-LANA FP 4, Keap1 Nrf2 FP 2, T cell HTS inactive and MEX-5 binding inconclusive.
`[O-]/C(=C(\C(=S)Nc1ccc(SC(F)F)cc1)[n+]1ccccc1)c1cc(Cl)ccc1Cl` gave GRK2 aptamer HTS 2, EBV gp42 block -3, C-LANA FP 0, Keap1 Nrf2 FP -4, T cell HTS inactive and MEX-5 binding -1.
For CC(C)NC(=O)CSc1nnc2sc3ccccc3n12 the results were GRK2 aptamer HTS 2, EBV gp42 block -1, C-LANA FP 0, Keap1 Nrf2 FP -5, T cell HTS 406 and MEX-5 binding -1.
For Oc1ccc(/C=N/N2CCOCC2)c(O)c1O the results were GRK2 aptamer HTS 10, EBV gp42 block -16, C-LANA FP 3, Keap1 Nrf2 FP -5, T cell HTS 345 and MEX-5 binding -47*.
For COc1ccc(OC)c(/C=c2\sc3nc(-c4cccs4)nn3c2=O)c1 the results were GRK2 aptamer HTS 1, EBV gp42 block 135*, C-LANA FP 24, Keap1 Nrf2 FP 11, T cell HTS 465 and MEX-5 binding -51*.
Cc1ccc(C2N(c3ccc(Cl)cc3)C(=O)N3CCCN23)cc1 (stereo unspecified) was read as GRK2 aptamer HTS 2, EBV gp42 block -5, C-LANA FP -1, Keap1 Nrf2 FP 6, T cell HTS 313 and MEX-5 binding -2.
For COc1ccc(C2=NNC(c3ccco3)=Nc3ccc(F)cc32)cc1 the results were GRK2 aptamer HTS 4, EBV gp42 block 9, C-LANA FP -2, Keap1 Nrf2 FP -3, T cell HTS 328 and MEX-5 binding 0.
Cc1oc(-c2ccccc2)cc1C(=O)Nc1ccccc1 was read as GRK2 aptamer HTS 0, EBV gp42 block -5, C-LANA FP 0, Keap1 Nrf2 FP -7, T cell HTS 161 and MEX-5 binding 0.
Screening Oc1ccc(/C=N/NC(=S)Nc2cccnc2)c(O)c1O returned EBV gp42 block 15, C-LANA FP 12, Keap1 Nrf2 FP -4 and MEX-5 binding -43*.
`CCOc1ccc(/C=C2\CCCc3c2nc2ccccc2c3C(=O)O)cc1OC` gave GRK2 aptamer HTS 7, C-LANA FP 148*, Keap1 Nrf2 FP 114*, T cell HTS 225 and MEX-5 binding inconclusive.
For CCc1c(C(=O)NNC(=S)Nc2ccc(S(=O)(=O)Nc3ncccn3)cc2)csc1C the results were GRK2 aptamer HTS 2, C-LANA FP 0, Keap1 Nrf2 FP -5, T cell HTS 252 and MEX-5 binding -48*.
C=CCC[C@H](Cc1ccc(F)cc1)C(=O)OC[C@@H](NC(=O)[C@@H](CC=C)CC(=O)N[C@@H](CO)Cc1ccccc1)C(C)(C)C was read as GRK2 aptamer HTS 49*, C-LANA FP -1, Keap1 Nrf2 FP -5 and T cell HTS inactive.
Screening CC(=O)Nc1ccc2nc(NC(=O)c3ccc([N+](=O)[O-])s3)sc2c1 returned GRK2 aptamer HTS 87*, EBV gp42 block 15, T cell HTS 450 and MEX-5 binding 0.
Screening CCOC(=O)C(=O)/C(=C\N(C)C)c1onc(-c2ccccc2)c1C(=O)OC returned GRK2 aptamer HTS 1, EBV gp42 block 132*, C-LANA FP -9, Keap1 Nrf2 FP -8, T cell HTS 276 and MEX-5 binding 1.
For COc1cc2nc(CN3CCN(C(C)=O)CC3)[nH]c(=O)c2cc1OC the results were GRK2 aptamer HTS 0, EBV gp42 block -13, C-LANA FP 0, Keap1 Nrf2 FP -6, T cell HTS 235 and MEX-5 binding 2.
For CC1=CC(C)(C(Cl)Cl)C(C)=CC1=O (stereo unspecified) the results were GRK2 aptamer HTS 2, EBV gp42 block -2, C-LANA FP 0, Keap1 Nrf2 FP -3, T cell HTS 207 and MEX-5 binding 1.
For Cc1nc(Cl)c(C(=O)NC(=O)NCc2ccccc2)c(C)c1Cl the results were GRK2 aptamer HTS 18, EBV gp42 block -6, C-LANA FP 0, Keap1 Nrf2 FP -3, T cell HTS 0.0* and MEX-5 binding -3.
`CCCC(=O)Nc1ccc(C(=O)/C=C/c2ccc(SC)cc2)cc1` gave GRK2 aptamer HTS 0, EBV gp42 block -11, C-LANA FP -1, Keap1 Nrf2 FP -4, T cell HTS 309 and MEX-5 binding -2.
